Results on 35 molecules are retold here after ChEMBL document CHEMBL4680082 (J Med Chem, 2016).

Test [1] addresses T1, 5-hydroxytryptamine receptor 2C (Homo sapiens) (UniProt P28335).
T1 sequence (whole entry): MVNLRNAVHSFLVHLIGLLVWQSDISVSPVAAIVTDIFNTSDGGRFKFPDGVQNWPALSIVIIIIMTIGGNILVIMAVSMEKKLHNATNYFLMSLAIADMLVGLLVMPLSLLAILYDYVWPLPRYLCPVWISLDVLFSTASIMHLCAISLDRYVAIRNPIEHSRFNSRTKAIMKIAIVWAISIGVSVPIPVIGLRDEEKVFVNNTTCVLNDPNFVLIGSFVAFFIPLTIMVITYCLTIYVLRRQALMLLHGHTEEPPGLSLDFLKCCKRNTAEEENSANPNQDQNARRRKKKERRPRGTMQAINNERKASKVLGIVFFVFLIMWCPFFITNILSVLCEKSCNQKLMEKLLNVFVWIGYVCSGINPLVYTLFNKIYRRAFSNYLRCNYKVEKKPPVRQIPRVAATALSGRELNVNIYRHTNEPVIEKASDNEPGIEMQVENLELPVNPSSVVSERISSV
Briefly: Agonist activity at human 5-HT2C receptor expressed in human Flp-In-293 cells assessed as induction of calcium flux incubated for 1 hr by Fluo-4 direct dye based FLIPR assay relative to 5-HT. Format: functional, cell-based. Particulars: filed as agonist.

For test [2], the target named is T2, 5-hydroxytryptamine receptor 2B (Homo sapiens, UniProt P41595). Briefly: Agonist activity at human 5-HT2B receptor expressed in human Flp-In-293 cells assessed as induction of calcium flux incubated for 1 hr by Fluo-4 direct dye based FLIPR assay relative to 5-HT. It is filed as functional, cell-based.
Test [3] concerns the target T3, 5-hydroxytryptamine receptor 2C (Homo sapiens, UniProt P28335).
T3 sequence (P28335 whole entry): T1 sequence (whole entry)

Test [4] concerns the target T2, 5-hydroxytryptamine receptor 2B.
Test [5] deals with T4, 5-hydroxytryptamine receptor 2A (Homo sapiens, UniProt P28223).
The target in test [6] is T1, 5-hydroxytryptamine receptor 2C (Homo sapiens). Nature of the test: Agonist activity at human 5-HT2C receptor expressed in human Flp-In-293 cells assessed as induction of calcium flux by measuring log (Emax/EC50) incubated for 1 hr by Fluo-4 direct dye based FLIPR assay. Format: functional, cell-based.
In test [7] the target is T2, 5-hydroxytryptamine receptor 2B. Nature of the test: Agonist activity at human 5-HT2B receptor expressed in human Flp-In-293 cells assessed as induction of calcium flux by measuring log(Emax/EC50) incubated for 1 hr by Fluo-4 direct dye based FLIPR assay. Format: functional, cell-based.
Test [8] deals with T4, 5-hydroxytryptamine receptor 2A. Briefly: Agonist activity at human 5-HT2A receptor expressed in human Flp-In-293 cells assessed as induction of calcium flux incubated for 1 hr by Fluo-4 direct dye based FLIPR assay relative to 5-HT. It is filed as functional, cell-based.
Test [9] has the same target. Nature of the test: Agonist activity at human 5-HT2A receptor expressed in human Flp-In-293 cells assessed as induction of calcium flux by measuring log(Emax/EC50) incubated for 1 hr by Fluo-4 direct dye based FLIPR assay. Format: functional, cell-based.
In test [10] the target is T1, 5-hydroxytryptamine receptor 2C (Homo sapiens). Nature of the test: Agonist activity at human 5-HT2C INI receptor expressed in human HEK293 cells assessed as induction of beta-arrestin-2 recruitment incubated for 20 hrs by Tango assay relative to 5HT. Format: cell-based. Particulars: filed as agonist. Summed up:
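Tango assay in HTLA cells (HEK line expressing TEV-fused β-arrestin-2 and tTA-driven luciferase) transfected with 5-HT2C INI–tTA fusion carrying a TEV site. Cells were stimulated with the same dilutions used for FLIPR, 20 h at 37 °C and 5% CO2, then lysed with Bright-Glo for 20 min at room temperature and read by luminescence. Data normalized to % 5-HT and fitted sigmoidally; n = 3 in triplicate. Bias from log(Emax/EC50).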

Several values for one entry are separate records, joined by “and”; a condition that tells them apart may be missing. Equal values may be shown once.

T4 sequence (P28223 whole entry): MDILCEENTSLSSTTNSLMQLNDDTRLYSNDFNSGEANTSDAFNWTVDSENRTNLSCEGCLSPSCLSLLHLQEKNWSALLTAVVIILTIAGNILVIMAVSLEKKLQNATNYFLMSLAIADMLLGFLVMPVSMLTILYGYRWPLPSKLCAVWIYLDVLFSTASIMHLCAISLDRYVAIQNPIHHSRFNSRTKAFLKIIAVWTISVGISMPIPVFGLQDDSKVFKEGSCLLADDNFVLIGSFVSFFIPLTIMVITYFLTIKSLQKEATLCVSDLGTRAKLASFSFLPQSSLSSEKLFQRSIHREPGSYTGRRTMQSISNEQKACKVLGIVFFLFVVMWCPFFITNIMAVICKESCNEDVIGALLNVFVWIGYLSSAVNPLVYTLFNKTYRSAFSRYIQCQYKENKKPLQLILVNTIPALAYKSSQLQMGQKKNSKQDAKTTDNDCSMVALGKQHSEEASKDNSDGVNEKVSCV
T2 sequence (P41595 whole entry): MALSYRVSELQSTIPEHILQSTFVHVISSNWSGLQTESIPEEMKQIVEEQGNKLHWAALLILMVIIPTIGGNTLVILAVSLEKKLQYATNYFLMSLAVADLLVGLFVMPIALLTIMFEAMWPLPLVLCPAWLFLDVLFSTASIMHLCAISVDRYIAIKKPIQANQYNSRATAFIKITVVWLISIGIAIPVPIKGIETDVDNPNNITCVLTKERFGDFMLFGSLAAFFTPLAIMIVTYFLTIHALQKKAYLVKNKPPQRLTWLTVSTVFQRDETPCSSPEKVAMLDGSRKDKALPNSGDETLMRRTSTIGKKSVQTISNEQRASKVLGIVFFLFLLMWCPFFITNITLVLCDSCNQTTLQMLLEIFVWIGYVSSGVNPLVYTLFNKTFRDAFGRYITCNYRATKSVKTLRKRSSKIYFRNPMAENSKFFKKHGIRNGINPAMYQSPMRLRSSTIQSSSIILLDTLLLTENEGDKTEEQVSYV

Consider `C=C(C)COc1ccc2occc2c1[C@H]1C[C@@H]1CN`, for which the results for the Emax in test [1] and in test [2] (filed as agonist) were 99% and 40%, respectively. The EC50 in test [3] was found to be 25 nM; in test [4] it was 150 nM; in test [5], 260 nM.

In the case of `CCc1cc2c([C@H]3C[C@@H]3CN)c(OCC3CC3)ccc2o1`, in [1], the Emax was found to be 101%. This molecule yielded an EC50 in test [3] of 138 nM.

As for `COc1ccc2c(c1[C@H]1C[C@@H]1CN)CCO2`, the figures for the Emax in test [1], in test [2] (filed as agonist) and in test [8] (filed as agonist) were 101%, 70% and 90%, respectively. The log(ratio) in [6] worked out at 8.05; in [7] it was 6.96; in test [9] it was 6.89. The EC50 in test [3] was 8.9 nM; in [4], 77 nM; in [5], 117 nM.

Take `CCOc1ccc2c(c1[C@H]1C[C@@H]1CN)CCO2`: the Emax came to 106% in [1], 58% in [2] (filed as agonist) and 81% in test [8] (filed as agonist). The figures for the log(ratio) in test [6], in [7] and in test [9] were 8.59, 7.03 and 6.86, respectively. Also, the EC50 in [3] is 2.7 nM; in [4], 58.9 nM and 54 nM; in test [5], 113 nM.

`NC[C@H]1C[C@@H]1c1c(OCC2CC2)ccc2occc12`: the results for the maximal effect (Emax) in [1] and in [2] were 99% and 27%, respectively. In addition, the EC50 in test [3] worked out at 12 nM; in [4] it was 180 nM; in test [5], 456 nM.

Consider `CC(C)Oc1ccc2occc2c1[C@H]1C[C@@H]1CN`, for which the values for the Emax in test [1], in test [2] and in test [8] (filed as agonist) were 99%, 39% and 79%, respectively. Besides, the figures for the log(ratio) in [6], in [7] and in [9] were 8.2, 6.35 and 6.42, respectively. Moreover, the results for the EC50 in [3], in test [4] and in [5] were 6.2 nM, 174 nM and 298 nM, respectively.

Take `CC(C)Oc1ccc2occc2c1[C@@H]1C[C@H]1CN`: the Emax in test [1] was 97%; in test [2] it was 25%; in test [8], 38%. In addition, the log(ratio) turned out to be 7.66 in [6], 5.74 in test [7] and 5.61 in test [9]. The EC50 worked out at 21 nM in [3], 453 nM in test [4] and 938 nM in test [5].

On to `CCCOc1ccc2occc2c1[C@@H]1C[C@H]1CN`, for which the Emax in [1] is 88%. For the same molecule, it took 87 nM to reach a half-maximal effect in test [3] (EC50).

For the molecule `CCCOc1ccc2occc2c1[C@H]1C[C@@H]1CN`, the Emax in test [1] was found to be 98%. Besides, the figures for the EC50 in test [3] and in [5] were 10 nM and 392 nM, respectively.

Take `CCCOc1ccc2c(c1[C@H]1C[C@@H]1CN)CCO2`: the Emax in test [1] stood at 104%. Moreover, the results for the EC50 in [3], in test [4] and in [5] were 20 nM, 258 nM and 749 nM, respectively.

In the case of `CCc1cc2c([C@@H]3C[C@H]3CN)c(OC)ccc2o1`, the maximum response (Emax) in test [1] is 88%. This molecule also registered an EC50 in test [3] of 101 nM.

In the case of `CCc1cc2c([C@@H]3C[C@H]3CN)c(OCCF)ccc2o1`, the Emax in test [1] was determined as 84%. Besides, the EC50 in test [3] worked out at 81 nM.

With `NC[C@@H]1C[C@H]1c1c(OCC2CC2)ccc2c1CCO2`, in [1], the Emax was determined as 65%. Also, the EC50 in test [3] turned out to be 283 nM.

Consider `NC[C@@H]1C[C@H]1c1c(OCCF)ccc2c1CCO2`, for which the Emax in test [1] is 79%; in test [8] (filed as agonist) it was 55%. Further, the EC50 in [3] was found to be 302 nM; in [5], 1960 nM.

With `COc1ccc2occc2c1[C@@H]1C[C@H]1CN`, the figures for the Emax in test [1], in [2] (filed as agonist) and in test [8] (filed as agonist) were 96%, 55% and 66%, respectively. Also, the values for the log(ratio) in [6], in test [7] and in [9] were 8.16, 5.88 and 6.78, respectively. Moreover, the EC50 is 6.76 nM and 6.6 nM in [3]; 725 nM in test [4]; 109 nM in [5].

Turning to `CCc1cc2c([C@H]3C[C@@H]3CN)c(OC)ccc2o1`, the Emax in test [1] amounted to 101%. Moreover, the EC50 in test [3] was determined as 2.7 nM; in [4], 60 nM; in test [5], 939 nM.

Consider `C[C@H]1CNCCc2ccc(Cl)cc21`, for which, in test [10], the Emax is 91%.

Take `C=C(F)COc1ccc2occc2c1[C@@H]1C[C@H]1CN`: the Emax worked out at 93% in test [1] and 29% in test [2]. The results for the EC50 in test [3] and in test [4] were 99 nM and 585 nM, respectively.

For `NC[C@@H]1C[C@H]1c1c(OCC2CC2)ccc2occc12`, the Emax in [1] was 87%; in test [2], 27%. Moreover, the EC50 was 113 nM in test [3]; 513 nM and 524 nM in test [4].

`NC[C@H]1C[C@@H]1c1c(OCC2CC2)ccc2c1CCO2`: the maximal response (Emax) in test [1] came to 95%. The EC50 came out at 26 nM in [3], 269 nM in test [4] and 754 nM in test [5].

In the case of `C=CCOc1ccc2c(c1[C@@H]1C[C@H]1CN)CCO2`, in test [1], the Emax is 90%. The molecule further had an EC50 in test [3] of 94 nM.

With `CCc1cc2c([C@@H]3C[C@H]3CN)c(OCC3CC3)ccc2o1`, the Emax in test [1] was 69%. This molecule gave an EC50 in test [3] of 446 nM.

Consider `COc1ccc2occc2c1[C@H]1C[C@@H]1CN`, for which the Emax turned out to be 93% in test [1], 64% in test [2] (filed as agonist) and 86% in test [8] (filed as agonist). The log(ratio) in test [6] was 8.76; in test [7], 6.76; in [9], 7.37. Also, the EC50 is 1.6 nM in test [3], 111 nM in test [4] and 37 nM in [5].

Turning to `C=C(F)COc1ccc2occc2c1[C@H]1C[C@@H]1CN`, the Emax was found to be 103% in test [1] and 38% in test [2]. Further, the EC50 is 9.2 nM in [3], 128 nM in test [4] and 358 nM in [5].

`CCOc1ccc2c(c1[C@@H]1C[C@H]1CN)CCO2`: the Emax came to 105% in test [1], 30% in [2] and 35% in test [8]. Besides, the log(ratio) in test [6] came to 7.41; in [7] it was 5.58; in test [9] it was 5.55. The EC50 was 41 nM in [3], 781 nM in [4] and 976 nM in test [5].

Regarding `CCOc1ccc2occc2c1[C@@H]1C[C@H]1CN`, the Emax in test [1] was determined as 107%; in test [8], 15%. The EC50 in test [3] came out at 26 nM; in test [5], 585 nM.

In the case of `C=C(C)COc1ccc2occc2c1[C@@H]1C[C@H]1CN`, the Emax in test [1] worked out at 70%; in test [2] it was 33%. Further, the values for the EC50 in test [3] and in [4] were 261 nM and 733 nM, respectively.

In test [3], `CCCOc1ccc2oc(CC)cc2c1[C@H]1C[C@@H]1CN` returned an EC50 of 81 nM.

`CCOc1ccc2oc(CC)cc2c1[C@H]1C[C@@H]1CN`: the Emax in test [1] came out at 100%. Besides, the concentration for a half-maximal effect (EC50) in test [3] was 15 nM; in test [4] it was 309 nM; in [5] it was 2630 nM and 2600 nM.

Consider `CCCOc1ccc2c(c1[C@@H]1C[C@H]1CN)CCO2`, for which the Emax in test [1] amounted to 94%. This molecule showed an EC50 in test [3] of 96 nM.

Take `COc1ccc2c(c1[C@@H]1C[C@H]1CN)CCO2`: the Emax in [1] is 102%; in [2] (filed as agonist) it was 45%; in test [8] (filed as agonist), 66%. The values for the log(ratio) in [6], in test [7] and in test [9] were 7.73, 6.21 and 6.35, respectively. Also, the EC50 in test [3] is 19 nM; in [4], 279 nM; in test [5], 295 nM.

Turning to `CCOc1ccc2oc(CC)cc2c1[C@@H]1C[C@H]1CN`, the Emax in test [1] came out at 76%. Also, in [3], the EC50 turned out to be 115 nM.

As to `NC[C@@H]1C[C@H]1c1c(OCCF)ccc2occc12`, the maximal response (Emax) came to 98% in test [1], 34% in [2] and 22% in test [8]. The half-maximal effective concentration (EC50) in [3] is 33 nM; in test [4], 448 nM; in test [5] it was 393 nM.

For `CCOc1ccc2occc2c1[C@H]1C[C@@H]1CN`, the Emax in [1] is 106%; in [8] (filed as agonist), 74%. The EC50 in test [3] came to 2.6 nM; in test [4], 84 nM; in test [5], 111 nM.

For `C=CCOc1ccc2occc2c1[C@@H]1C[C@H]1CN`, the Emax in test [1] came out at 101%. Moreover, the EC50 in test [3] was 56 nM.
